From ChEMBL document CHEMBL1130151, “Curcumin analogs with altered potencies against HIV-1 integrase as probes for biochemical mechanisms of drug action” (J Med Chem, 1997)

Experiments:
[1] = molecular target: T1, Human immunodeficiency virus type 1 integrase (Human immunodeficiency virus 1, UniProt Q7ZJM1); assay: Inhibition of strand transfer activity of HIV-1 integrase
Outline: (§1)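 Recombinant HIV-1 integrase (200 nM final) preincubated with inhibitor 30 min at 30 °C in buffer (pH 7.2 MOPS, 7.5 mM MnCl2, 10% DMSO, 50 mM NaCl, BSA, reducing agents, glycerol). Then 20 nM 5′-32P-labeled linear oligonucleotide substrate added, reaction run 1 h more. Products resolved on denaturing 20% polyacrylamide/urea gel. IC50 read from plot of concentration versus percent inhibition.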

[2] = molecular target: T1, Human immunodeficiency virus type 1 integrase; assay: Inhibition of 3'- processing activity of HIV-1 integrase; outline: as §1

T1 sequence (Q7ZJM1 whole entry): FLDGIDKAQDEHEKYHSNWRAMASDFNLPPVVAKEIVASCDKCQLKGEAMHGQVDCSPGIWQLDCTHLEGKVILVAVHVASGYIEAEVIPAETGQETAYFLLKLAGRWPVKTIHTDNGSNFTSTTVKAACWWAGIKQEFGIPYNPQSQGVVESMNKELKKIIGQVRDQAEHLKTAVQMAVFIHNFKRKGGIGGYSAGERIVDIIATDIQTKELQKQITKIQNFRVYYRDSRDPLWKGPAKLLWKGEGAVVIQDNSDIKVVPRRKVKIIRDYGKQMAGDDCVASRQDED

Row | SMILES | IC50 [1] [µM] | IC50 [2] [µM]
1 | COc1cc(/C=C/C(=O)CC(=O)/C=C/c2ccc(O)c(O)c2)ccc1O | 9 | 18
2 | COc1cc(CCC(=O)CC(=O)CCc2ccc(O)c(OC)c2)ccc1O [TETRAHYDROCURCUMIN] | > 300 | > 300
3 | O=C(/C=C/c1ccc(O)c(O)c1)CC(=O)/C=C/c1ccc(O)c(O)c1 | 3.1 | 6
4 | O=C(/C=C/c1ccc(O)cc1)CC(=O)/C=C/c1ccc(O)cc1 [BISDEMETHOXYCURCUMIN] | 80 | 120
5 | O=C(/C=C/c1ccc(O)c(O)c1)O[C@H](Cc1ccc(O)c(O)c1)C(=O)O [ROSMARINIC ACID] | 4 | 9
6 | O=C(/C=C/c1ccccc1)CC(=O)/C=C/c1ccccc1 | > 300 | > 300
7 | COc1cc(/C=C/C(=O)CC(=O)/C=C/c2ccc(O)c(OC)c2)ccc1O [CURCUMIN] | 140 | 150
8 | COc1ccc(/C=C/C(=O)CC(=O)/C=C/c2ccc(OC)cc2)cc1 | > 300 | > 300
9 | COc1cc(/C=C/C(O)=C/C(=O)/C=C/c2ccc(O)cc2)ccc1O [DEMETHOXYCURCUMIN] | 120 | 140
